How the values were obtained:
CRBPI [1] = molecular target: T1, CRBPI (Rattus norvegicus, UniProt P02696); experiment: Fluorescence titration binding of retinoids to CRBPI; conditions: for affinity of CRBPI compared to CRBPII (fold stronger): ratio of Kd′ values CRBPII/CRBPI
T1 sequence (P02696 1-135): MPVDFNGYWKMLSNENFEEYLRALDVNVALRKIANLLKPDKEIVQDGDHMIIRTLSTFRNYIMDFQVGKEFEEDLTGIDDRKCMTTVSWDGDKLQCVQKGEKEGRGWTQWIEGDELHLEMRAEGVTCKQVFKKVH

CRBPII = molecular target: T2, CRBPII (Rattus norvegicus, UniProt P06768); format: binding; conditions: excitation spectra pre- and post-column
T2 sequence (P06768 1-134): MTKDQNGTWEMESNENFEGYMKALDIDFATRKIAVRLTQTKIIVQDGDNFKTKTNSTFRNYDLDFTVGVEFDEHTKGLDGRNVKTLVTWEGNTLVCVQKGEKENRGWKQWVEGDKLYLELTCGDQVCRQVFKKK
Method in brief: (§1)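 Sephadex G-50 (fine) was equilibrated for several days in 20 mM KH2PO4, 100 mM KCl, pH 7.4. Small syringe columns were poured, a separate one for each protein–ligand pair. E. coli-expressed, FPLC-purified protein carried bound retinol. Excitation spectra of the complex were recorded before and after passage, with roughly equivalent free retinol in buffer as reference. Blanks were subtracted.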

CRBPI [2] = molecular target: T1, CRBPI; format: binding; conditions: excitation spectra pre- and post-column
Method in brief: as §1

CRBPI and II = conditions: 19F NMR estimate; cited from earlier work

Row | CRBPI affinity for 9-cis-retinol relative to all-trans- and 13-cis-retinol (fold lower) (CRBPI [1]; ratio of Kd′ values) | affinity of CRBPI compared to CRBPII (fold stronger) (CRBPI [1]) | elution of complex with CRBPII through Sephadex G-50 (CRBPII) | elution of complex with CRBPI through Sephadex G-50 (CRBPI [2]) | SMILES | Kd′ value of CRBPI relative to CRBPII (fold less) (CRBPI and II)
1 | ~ 3 fold | ~ 6 fold | eluted bound | eluted bound | CC1=C(/C=C/C(C)=C\C=C\C(C)=C\CO)C(C)(C)CCC1 [9-cis-retinol] | –
2 | – | ~ 3 fold | bound | bound | CC1=C(/C=C/C(C)=C/C=C/C(C)=C/CO)C(C)(C)CCC1 [all-trans-retinol] | 10–100 fold

Reference: PMC4113001 (Biochimica et biophysica acta, 2011)
